Experimental data: ChEMBL document CHEMBL4425138, “Probing Lipophilic Adamantyl Group as the P1-Ligand for HIV-1 Protease Inhibitors: Design, Synthesis, Protein X-ray Structural Studies, and Biological Evaluation” (J Med Chem, 2016)

What was measured:
[1] = test system: Human immunodeficiency virus 1; assay: Antiviral activity against multi-drug resistant HIV1C harboring protease L10I/I15V/K20R/L24I/M36I/M46L/I54V/I62V/L63P/K70Q/V82A/L89M mutant infected in human MT4 cells by p24 assay; assay type: functional, organism-based; settings: Human immunodeficiency virus 1, C
Procedure, shortened: (§1)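 MT-4 cells (1×10^4) infected with 50 TCID50 of virus and cultured across a range of compound concentrations. Virus was wild-type HIV-1 NL4-3 or a multidrug-resistant variant (HIV-1B, HIV-1C, or DRV-resistant P20). IC50 from p24 assay. Run in triplicate. Values are means (±1 SD) from two independent experiments.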

[2] = test system: Human immunodeficiency virus 1; assay: Antiviral activity against wild type HIV1 NL4-3 infected in human MT4 cells by p24 assay; assay type: functional, organism-based; settings: Human immunodeficiency virus 1, NL4-3, MT4
Procedure, shortened: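 MT-4 cells (1×10^4) infected with 50 TCID50 of virus and cultured across a range of compound concentrations. IC50 from p24 assay. Run in triplicate. Values are means (±1 SD) from two independent experiments.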

[3] = test system: Human immunodeficiency virus 1; assay: Antiviral activity against multi-drug resistant HIV1B harboring protease L10I/L33I/M36I/M46I/F53L/K55R/I62V/L63P/A71V/G73S/V82A/L90M/I93L mutant infected in human MT4 cells by p24 assay; assay type: functional, organism-based; settings: Human immunodeficiency virus 1, B; procedure, shortened: as §1
[4] = test system: Human immunodeficiency virus 1; assay: Antiviral activity against darunavir resistant HIV1 harboring protease L10I/I15V/K20R/L24I/V32I/M36I/M46L/L63P/A71T/V82A/L89M mutant at 20 passages infected in human MT4 cells by p24 assay; assay type: functional, organism-based; settings: Human immunodeficiency virus 1, MT4; procedure, shortened: as §1
[5] = biological target: Protease (Human immunodeficiency virus 1, UniProt Q9YQ12); assay: Inhibition of HIV1 protease using Abz-NleF*-6 as substrate preincubated for 5 to 10 mins followed by substrate addition measured after 1 hr by fluorometric assay
[6] = test system: Human immunodeficiency virus; assay: Antiviral activity against HIV1 […] infected in human MT2 cells by MTT assay; assay type: functional, organism-based; settings: Human immunodeficiency virus 1, MT2
Procedure, shortened: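 MT-2 human T-lymphoid cells infected with 100 TCID50 of HIV-1 LAI and cultured with each inhibitor. IC50 read by MTT assay. Run in triplicate. Values are means (±1 SD) from two independent experiments.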

Chain of Protease (Q9YQ12 whole entry): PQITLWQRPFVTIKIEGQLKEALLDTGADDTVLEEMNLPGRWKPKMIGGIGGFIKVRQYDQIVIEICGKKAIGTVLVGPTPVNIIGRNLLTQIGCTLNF

| SMILES | IC50 [1] [nM] | IC50 [2] [nM] | IC50 [3] [nM] | IC50 [4] [nM] | Ki [5] [nM] | IC50 [6] [nM] |
| --- | --- | --- | --- | --- | --- | --- |
| CC(C)CN(C[C@@H](O)[C@H](Cc1ccccc1)NC(=O)O[C@H]1CCOC1)S(=O)(=O)c1ccc(N)cc1 | 430 | 17 | 860 | > 1000 |  |  |
| CC(C)CN(C[C@@H](O)[C@H](CC12CC3CC(CC(C3)C1)C2)NC(=O)O[C@H]1CO[C@H]2OCC[C@H]21)S(=O)(=O)c1ccc(N)cc1 |  |  |  |  | 0.73 | 60 |
| COc1ccc(S(=O)(=O)N(CC(C)C)C[C@@H](O)[C@H](CC23CC4CC(CC(C4)C2)C3)NC(=O)O[C@@H]2CCOC2)cc1 |  |  |  |  | 2.8 |  |
| COc1ccc(S(=O)(=O)N(CC(C)C)C[C@@H](O)[C@H](CC23CC4CC(CC(C4)C2)C3)NC(=O)O[C@H]2CO[C@H]3OCC[C@H]32)cc1 | 360 | 15 | > 1000 | > 1000 | 0.48 | 32 |
| COc1ccc(S(=O)(=O)N(CC(C)C)C[C@@H](O)[C@H](CC23CC4CC(CC(C4)C2)C3)NC(=O)O[C@H]2CCOC2)cc1 | > 1000 | 460 | > 1000 | > 1000 | 0.54 | 39 |
| COc1ccc(S(=O)(=O)N(CC(C)C)C[C@@H](O)[C@H](CC23CC4CC(CC(C4)C2)C3)NC(=O)O[C@@H]2CO[C@@H]3OCCC[C@@H]32)cc1 |  |  |  |  | 24 | > 1000 |
| COc1ccc(S(=O)(=O)N(C[C@@H](O)[C@H](CC23CC4CC(CC(C4)C2)C3)NC(=O)O[C@H]2CO[C@H]3OCC[C@H]32)c2ccccc2)cc1 |  |  |  |  | 1.1 |  |
| CC(C)CN(C[C@@H](O)[C@H](CC12CC3CC(CC(C3)C1)C2)NC(=O)O[C@H]1CCOC1)S(=O)(=O)c1ccc(N)cc1 |  |  |  |  | 3.4 | 580 |
| COc1ccc(S(=O)(=O)N(Cc2ccccc2)C[C@@H](O)[C@H](CC23CC4CC(CC(C4)C2)C3)NC(=O)O[C@H]2CO[C@H]3OCC[C@H]32)cc1 |  |  |  |  | 8.5 | 310 |
| COc1ccc(S(=O)(=O)N(CC(C)C)C[C@@H](O)[C@H](CC23CC4CC(CC(C4)C2)C3)NC(=O)O[C@H]2CO[C@H]3OCCC[C@H]32)cc1 |  |  |  |  | 1.9 | 460 |
| COc1ccc(S(=O)(=O)N(CC(C)C)C[C@@H](O)[C@H](CC23CC4CC(CC(C4)C2)C3)NC(=O)O[C@@H]2CO[C@@H]3OCC[C@@H]32)cc1 |  |  |  |  | 1 |  |
| CC(C)CN(C[C@@H](O)[C@H](Cc1ccccc1)NC(=O)O[C@H]1CO[C@H]2OCC[C@H]21)S(=O)(=O)c1ccc(N)cc1 | 30 |  | 43 | 87 |  |  |
